ChEMBL document CHEMBL4316612, “Synthesis of novel dihydrotriazine derivatives bearing 1,3-diaryl pyrazole moieties as potential antibacterial agents” (Bioorg Med Chem Lett, 2019)
In brackets after ≈: the same amount, converted by molar mass.

Key:
Staphylococcus aureus [1] = test: Antibacterial activity against Staphylococcus aureus RN4220 by serial dilution method; assay type: functional
Summary of the method: (§1)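 Broth microdilution MIC. Bacteria grown to mid-log phase in Mueller-Hinton broth, diluted 1000-fold, and inoculated at 10^5 CFU/mL. Compounds in DMSO (final ≤0.05%) were given as two-fold serial dilutions, final 64-0.25 µg/mL. Plates were incubated 24 h at 37 °C and growth read at 650 nm. MIC is the lowest concentration giving complete growth inhibition. Three independent experiments; oxacillin and norfloxacin served as positive controls.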

Staphylococcus aureus [2] = test: Antibacterial activity against quinolone-resistant Staphylococcus aureus CCARM 3505 by serial dilution method; assay type: functional; summary of the method: as §1
Staphylococcus aureus [3] = test: Antibacterial activity against Staphylococcus aureus by serial dilution method; assay type: functional
Summary of the method: (§2)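 Two-fold serial broth dilution in Mueller-Hinton broth, final 64-0.25 µg/mL; compounds in DMSO (final ≤0.05%). Mid-log cultures diluted 1000-fold, inoculum 10^5 CFU/mL; oxacillin and norfloxacin as positive controls. After 24 h at 37 °C, growth read at 650 nm on a microtiter ELISA reader; MIC = lowest level giving complete growth inhibition. Run three times.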

Staphylococcus aureus [4] = test: Antibacterial activity against methicillin-resistant Staphylococcus aureus CCARM 3167 after 24 hrs by microtiter ELISA; assay type: functional; conditions: CCARM 3167, 24 h; summary of the method: as §1
Streptococcus mutans = test: Antibacterial activity against Streptococcus mutans 3289 after 24 hrs by microtiter ELISA; assay type: functional; conditions: Streptococcus mutans, 3289, 24 h; summary of the method: as §2
L02 = test: Cytotoxicity against human L02 cells assessed as inhibition of cell growth measured after 24 hrs by MTT assay; assay type: cell-based; conditions: L02, 24 h
Summary of the method: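 L02 normal human liver cells seeded at 1.8 × 10^4 cells/well in DMEM with 10% FBS and antimycotic. Exposed 24 h at 37 °C, 5% CO2 to 200-1.625 µM, compounds in 10% DMSO. MTT (2.5 mg/mL) added for 4 h, formazan dissolved in DMSO, OD at 570 nm. Untreated cells as negative control; IC50 = 50% growth inhibition; triplicate.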

Candida albicans = test: Antifungal activity against Candida albicans 7535 after 24 hrs by microtiter ELISA; assay type: functional; conditions: Candida albicans, 7535, 24 h; summary of the method: as §2
Staphylococcus aureus [5] = test: Antibacterial activity against quinolone-resistant Staphylococcus aureus CCARM 3505 after 24 hrs by microtiter ELISA; assay type: functional; conditions: CCARM 3505, 24 h; summary of the method: as §1
Staphylococcus aureus [6] = test: Antibacterial activity against quinolone-resistant Staphylococcus aureus CCARM 3519 after 24 hrs by microtiter ELISA; assay type: functional; conditions: CCARM 3519, 24 h; summary of the method: as §1
Escherichia coli = test: Antibacterial activity against Escherichia coli KCTC 1924 after 24 hrs by microtiter ELISA; assay type: functional; conditions: KCTC 1924, 24 h; summary of the method: as §2
Staphylococcus aureus [7] = test: Antibacterial activity against methicillin-resistant Staphylococcus aureus CCARM 3506 after 24 hrs by microtiter ELISA; assay type: functional; conditions: CCARM 3506, 24 h; summary of the method: as §1
Staphylococcus aureus [8] = test: Antibacterial activity against Staphylococcus aureus RN4220 after 24 hrs by microtiter ELISA; assay type: functional; conditions: RN4220, 24 h; summary of the method: as §1
[9] = biological target: Dihydrofolate reductase (Homo sapiens) (UniProt P00374); test: Inhibition of human DHFR at 10 umol/L measured after 1.5 hrs by ELISA relative to control
Chain of Dihydrofolate reductase (Homo sapiens) (P00374 whole entry, looked up): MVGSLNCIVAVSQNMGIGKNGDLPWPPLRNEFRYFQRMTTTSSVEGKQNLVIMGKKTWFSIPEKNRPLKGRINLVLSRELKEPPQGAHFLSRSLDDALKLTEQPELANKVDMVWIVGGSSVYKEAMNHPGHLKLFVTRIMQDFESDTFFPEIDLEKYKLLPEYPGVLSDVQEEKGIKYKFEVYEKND

Row | MIC (Staphylococcus aureus [3]) [µg/mL] | SMILES | MIC (Staphylococcus aureus [1]) [µg/mL] | MIC (Staphylococcus aureus [2]) [µg/mL] | MIC (Staphylococcus aureus [4]) [µg/mL] | MIC (Streptococcus mutans) [µg/mL] | IC50 (L02) [µM] | MIC (Candida albicans) [µg/mL] | MIC (Staphylococcus aureus [5]) [µg/mL] | MIC (Staphylococcus aureus [6]) [µg/mL] | MIC (Escherichia coli) [µg/mL] | MIC (Staphylococcus aureus [7]) [µg/mL] | MIC (Staphylococcus aureus [8]) [µg/mL] | inhibition [9] [%]
1 |  | NC1=NC(c2ccc3cc(OCc4ccc(Cl)cc4Cl)ccc3c2)N=C(N2CCOCC2)N1 (stereo unspecified) | 1 (≈ 2.06 µM) | 1 (≈ 2.06 µM) |  |  |  |  |  |  |  |  |  | 
2 | 16 (≈ 27.6 µM) | O=C(O)CN1C(=O)/C(=C/c2cn(-c3ccc([N+](=O)[O-])cc3[N+](=O)[O-])nc2-c2ccc(Cl)cc2Cl)SC1=S |  |  |  |  |  |  |  |  |  |  |  | 
3 |  | CN(C)C1=NC(c2cn(-c3ccc([N+](=O)[O-])cc3[N+](=O)[O-])nc2-c2ccc(Cl)cc2Cl)N=C(N)N1 (stereo unspecified) |  |  | 4 (≈ 7.72 µM) | 8 (≈ 15.4 µM) | > 100 | 8 (≈ 15.4 µM) | 8 (≈ 15.4 µM) | 16 (≈ 30.9 µM) | 8 (≈ 15.4 µM) | 4 (≈ 7.72 µM) | 8 (≈ 15.4 µM) | 
4 |  | NC1=NC(c2cn(-c3ccc([N+](=O)[O-])cc3)nc2-c2ccc(Cl)cc2Cl)N=C(NCCc2ccccc2)N1 (stereo unspecified) |  |  | 1 (≈ 1.82 µM) | 1 (≈ 1.82 µM) | 50.5 | 1 (≈ 1.82 µM) | 1 (≈ 1.82 µM) | 1 (≈ 1.82 µM) | 1 (≈ 1.82 µM) | 1 (≈ 1.82 µM) | 1 (≈ 1.82 µM) | 92
5 |  | CN(C)C1=NC(c2cn(-c3ccc([N+](=O)[O-])cc3)nc2-c2ccc(Cl)cc2Cl)N=C(N)N1 (stereo unspecified) |  |  | 2 (≈ 4.23 µM) | 4 (≈ 8.45 µM) | > 100 | 4 (≈ 8.45 µM) | 4 (≈ 8.45 µM) | 2 (≈ 4.23 µM) | 2 (≈ 4.23 µM) | 2 (≈ 4.23 µM) | 2 (≈ 4.23 µM) | 
